CAL PDZ FP-1: inhibitors of human CAL PDZ peptide binding; Q9HD26; purified CAL PDZ, TMR-peptide fluorescence polarization, 1 h; inhibition, % at 20 µM; actives 0.02% (n = 330,000);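 active = highest replicate inhibition of at least 40%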;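 also: plate controls were DMSO neutral control wells for no effect and unlabeled competitor peptide control wells for full effect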
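Material: tagged CAL PDZ domain; buffer or medium: 25 mM sodium phosphate pH 7.4, 150 mM NaCl, TCEP, IgG, Thesit; compound dosing: single point, 20 µM; schedule: 1 h incubation at room temperature before polarization reading; measured by: FP readout, S and P plane fluorescence; read-out basis: percent inhibition from loss of millipolarization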
ARNT TACC3 PPI: disruptors of human ARNT/TACC3 interaction; Q9Y6A5; AlphaScreen His-ARNT PAS-B/GST-TACC3 binding, luminescence; TACC3 fragment carries E629A point mutation; inhibition, % at 9.99 µM; actives 0.66% (n = 390,000); AID 623870;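 active = mean inhibition of replicates at least 50% and at least half of replicates each reaching 50%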;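 also: 0% = complete ARNT plus TACC3 wells and 100% = ARNT alone without TACC3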
GRK2 aptamer HTS: human GRK2 inhibition via aptamer displacement; inhibition of aptamer binding, % at 10 µM; P25098; bead flow cytometry, FAM-aptamer displacement from GRK2; actives 0.59% (n = 330,000);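 active = inhibition of aptamer binding above 40%, roughly 3 SD of noise, on plates passing a quality check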;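 also: median bead fluorescence of bound FAM aptamer so fluorescent compounds give negative values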
Tn6 DDE FP: disrupts Tn6 cyclic peptide binding to fibrin D-Dimer-E complex | P02675 | Fibrin DD(E) TRITC-Tn6 fluorescence polarization displacement | inhibition, % at 8.3 µM | actives 0.21% (n = 370,000) | AID 720509;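 active = inhibition above a per-campaign cutoff: mean of compounds within control limits plus 3 SD, cut at about 15% in these data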;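 also: 0% = median of all compound wells on the plate and 100% = blocking peptide control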
Target sequence (P02675 whole entry, looked up): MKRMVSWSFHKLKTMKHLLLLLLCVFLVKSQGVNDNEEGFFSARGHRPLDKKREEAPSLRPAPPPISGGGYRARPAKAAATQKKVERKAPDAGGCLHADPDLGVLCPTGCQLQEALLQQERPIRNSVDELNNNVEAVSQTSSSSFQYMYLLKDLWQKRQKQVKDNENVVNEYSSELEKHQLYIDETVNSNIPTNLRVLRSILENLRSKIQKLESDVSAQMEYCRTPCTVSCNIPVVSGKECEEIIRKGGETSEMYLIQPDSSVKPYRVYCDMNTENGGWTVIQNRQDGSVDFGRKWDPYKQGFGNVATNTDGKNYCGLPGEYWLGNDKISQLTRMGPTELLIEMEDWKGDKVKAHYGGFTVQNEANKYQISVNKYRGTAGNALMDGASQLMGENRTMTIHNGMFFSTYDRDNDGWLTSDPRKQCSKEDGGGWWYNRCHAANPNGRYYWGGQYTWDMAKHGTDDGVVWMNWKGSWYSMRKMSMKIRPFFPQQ
CAL PDZ FP-2: CAL PDZ (human) peptide binding inhibition. Q9HD26. purified CAL PDZ, TMR-peptide fluorescence polarization, 1 h. inhibition, % at 24.9 µM. actives 0.92% (n = 300,000);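 active = mean inhibition of at least 30% with at least half of replicates also reaching 30%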;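 also: 0% = DMSO neutral control and 100% = excess unlabeled competitor peptide PRC23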
Tn7 DDE FP: disrupts Tn7 cyclic peptide binding to fibrin D-Dimer-E complex. inhibition, % at 8.3 µM. P02675. actives 0.13% (n = 370,000). AID 720508. FP displacement of FITC-Tn7 peptide from fibrin DD(E); 0% = median of compound wells per plate;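 active = inhibition above the mean of compounds falling within the control limits plus 3 SD of them, cut at about 14% in these data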;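 also: 0% = plate median of compound wells and 100% = 10 µM Aha-Tn7 peptide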
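Assay system: Fibrin-DD(E) protein isolated from polymerized human fibrin clots; read-out basis: percent inhibition; medium: Tris/NaCl/CaCl2 buffer, pH 7.8; signal: FP measurement; incubation: 10 min plus 3 h, room temperature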
* = called active by the depositor; / = no result given. Sampled rows, rich in hits. Any-hit rate of the full collection: about 1.8%.

SMILES	CAL PDZ FP-1	ARNT TACC3 PPI	GRK2 aptamer HTS	Tn6 DDE FP	CAL PDZ FP-2	Tn7 DDE FP
CC(=O)N(c1ccc(C)cc1)S(=O)(=O)c1ccc(Cl)cc1	-1	-3	0	-5	46*	0
Cc1cccc(OCCCn2c(CO)nc3ccccc32)c1	/	-3	4	-3	89*	7
COP(=O)(OC)C(Cc1ccccc1)NC(=O)CNC(=O)OCc1ccccc1 (stereo not given)	/	/	/	5	/	-6
C[C@@H]1CN([C@@H](C)CO)C(=O)c2cc(C#CC3CCCCC3)cnc2O[C@H]1CN(C)S(C)(=O)=O	/	2	/	/	/	/
S=C(NCCN1CCOCC1)N/N=C/c1ccccc1	/	-1	2	1	-1	0
CC(C)CCN1CC(=O)N2[C@@H](Cc3c([nH]c4ccccc34)C2(C)C)C1=O	0	-2	0	-2	61*	0
CC(=O)N/N=C/c1cc(C(C)(C)C)cc(/C=N/NC(C)=O)c1O	-2	62*	0	1	11	5
Cc1cccc(C)c1OCC(=O)N(Cc1ccc(N(C)C)cc1)C1CCS(=O)(=O)C1 (stereo not given)	0	7	1	2	76*	-8
O=C1c2ccccc2-c2onc3ccc(Oc4ccccc4)c1c23	2	-5	2	5	1	6
O=C(NC1CCCN(Cc2ccc(Cl)cc2)C1)c1cccc(N2CCCC2=O)c1 (stereo not given)	139*	-1	0	-5	-3	-13
CN1OC[C@@H]2CN(Cc3ccc4c(c3)OCO4)[C@H](c3ccc(N4CCCCC4)cc3)C[C@@H]21	/	/	/	1	/	4
CC(C)N=c1scc(-c2cccs2)n1/N=C/c1ccc(O)c(O)c1O	0	59*	2	-1	-4	0
CC(C)NC(=O)N(C)C[C@@H]1Oc2ccc(NC(=O)Nc3ccc(C(F)(F)F)cc3)cc2C(=O)N([C@H](C)CO)C[C@@H]1C	/	1	/	/	/	/
Cc1cc(C(=O)Nc2cccc3c2O[C@@H](CN(C)Cc2ccc(Cl)c(Cl)c2)[C@H](C)CN([C@H](C)CO)C3=O)n(C)n1	/	14	/	/	/	/
C[C@H](CO)N1C[C@H](C)[C@H](CN(C)S(C)(=O)=O)Oc2ccc(NS(=O)(=O)c3cccs3)cc2CC1=O	/	-24	/	/	/	/
COc1ccc(N=C(N)SCc2ccccn2)cc1	0	55*	0	-3	/	-6
O=C(C[C@@H]1C[C@@H]2c3cc(NS(=O)(=O)c4ccccc4)ccc3O[C@@H]2[C@@H](CO)O1)NCC1CC1	/	0	/	/	/	/
COc1ccc(NC(=O)N(C)C[C@@H]2Oc3ccc(NC(=O)C4CCCCC4)cc3C(=O)N([C@@H](C)CO)C[C@@H]2C)cc1	/	-1	/	/	/	/
CC(=O)c1cccc(NC(=O)c2ccc(-n3cncn3)c3ccoc23)c1	/	/	/	6	/	0
COc1ccc(Nc2nc(-c3c(C)nc4ncccn34)cs2)cc1	4	46*	/	0	-1	3
CC(C)(C)c1cc(C(=O)N/N=C/c2ccccc2O)n(-c2ccccc2)n1	0	28	99*	-5	-2	-7
CCN(C(=O)c1ccc(NC(=O)Cc2ccccc2)cc1)c1ccccc1	-1	-2	3	2	48*	-8
COc1ccccc1Nc1nc(-c2c(C)nc3ncccn23)cs1	3	45*	/	1	1	8
CC(C)CC#Cc1ccc2c(c1)O[C@@H](CN(C)C(=O)NC1CCCC1)[C@@H](C)CN([C@@H](C)CO)S2(=O)=O	/	-6	/	/	/	/
CC(CCC(C)C(C)(C)C)[C@@H]1CC[C@H]2C3C[C@H](OS(O)(=S)=S)[C@H]4C[C@H](OS(O)(=S)=S)[C@@H](OS(O)(=S)=S)C[C@]4(C)[C@H]3CC[C@]12C (stereo not given in full) (tested in a mixture with another compound)	-2	55*	3	/	-16	/
SMILES	CAL PDZ FP-1	ARNT TACC3 PPI	GRK2 aptamer HTS	Tn6 DDE FP	CAL PDZ FP-2	Tn7 DDE FP
O=C(O)CCN1C(=O)c2ccc(NC(=O)CCc3ccccc3)cc2C1=O	0	8	3	-1	-6	3
Cc1ccc(OCC(=O)NN=C2C3CC4CC(C3)CC2C4)cc1	0	/	0	3	-9	-2
COc1cc(OC)c(OC)cc1/C=N/NC(=O)CC1C(=O)NN=C1C (stereo not given)	-4	-3	2	2	36*	2
CCCCOCCCNC(=S)Nc1ccc(S(=O)(=O)N2CCOCC2)cc1	-1	1	2	1	-10	-11
O=C1CC(N2CCSCC2)C(=O)N1c1cccc(Cl)c1 (stereo not given)	0	4	0	5	/	0
C=CCNC(=S)N/N=C(\C)c1ccccn1	0	59*	1	-4	-3	-6
Cn1c(=O)c2cc(S(=O)(=O)NCCC(=O)NCc3ccccc3Cl)ccc2n(C)c1=O	0	50*	0	-1	1	2
Cc1ccc(CCNC(=O)C2CCC(=O)N(Cc3cccc(F)c3)C2)cc1 (stereo not given)	0	-6	6	14	59*	6
COc1ccc(OC)c(NC(=O)CN2C(=O)NC3(CCOc4ccccc43)C2=O)c1 (stereo not given)	/	4	1	3	38*	5
COc1ccc(-c2csc(=Nc3ccccc3)n2CCO)cc1	0	27	0	-1	/	0
N#Cc1c(C(F)(F)F)cc(-c2ccccc2)[nH]c1=O	-2	-4	2	9	36*	6
O=C(COC(=O)c1ccc2c(c1)S(=O)(=O)c1ccccc1C2=O)NC1CC1	-3	-4	2	4	/	-1
COc1ccccc1N1CCN(C(=O)COc2cccc(C)c2C)CC1	0	17	0	4	1	4
CC1CCCC(NC(=O)C2CCN(S(=O)(=O)c3cnc[nH]3)CC2)C1C (stereo not given)	-1	1	1	-4	64*	-9
CCCCOC(=O)c1ccc(OC(=O)c2cccnc2)cc1	0	-8	1	6	33*	-2
O=C(Nc1ccccc1)n1ccc(-c2ccc(-n3ccnc3)cc2)n1	/	/	1	4	/	5
COc1ccc(CN(C)C[C@@H]2Oc3ccc(NC(=O)C4CCCCC4)cc3C(=O)N([C@@H](C)CO)C[C@H]2C)cc1	/	-7	/	/	/	/
O=C(O)Cc1ccc(NC(=O)C2CC=CCC2C(=O)O)cc1 (stereo not given)	/	/	44*	/	/	/
CO[C@@H]1CN(C)C(=O)c2cc(NC(=O)Cc3ccccc3)ccc2OC[C@H](C)N(CC2CC2)C[C@H]1C	/	-6	/	/	/	/
Cn1c(SSc2ccc(-c3cccnc3)n2C)ccc1-c1cccnc1	-1	17*	/	5	-4	4
O=C(NCC1CCOCC1)C1CCC(=O)N(Cc2cccc(C(F)(F)F)c2)C1 (stereo not given)	-1	-1	1	4	32*	0
C/C(=N\NC(=O)CNc1cccc2ccccc12)c1ccccc1	0	2	4	1	31*	3

High-throughput results from PubChem.
